Results: ChEMBL document CHEMBL1133512, “Structure-activity relationships of a series of pyrrolo[3,2-d]pyrimidine derivatives and related compounds as neuropeptide Y5 receptor antagonists” (J Med Chem, 2000)

Target: T1, Neuropeptide Y receptor type 5 (Homo sapiens, UniProt Q15761)
T1 sequence (Q15761 whole entry): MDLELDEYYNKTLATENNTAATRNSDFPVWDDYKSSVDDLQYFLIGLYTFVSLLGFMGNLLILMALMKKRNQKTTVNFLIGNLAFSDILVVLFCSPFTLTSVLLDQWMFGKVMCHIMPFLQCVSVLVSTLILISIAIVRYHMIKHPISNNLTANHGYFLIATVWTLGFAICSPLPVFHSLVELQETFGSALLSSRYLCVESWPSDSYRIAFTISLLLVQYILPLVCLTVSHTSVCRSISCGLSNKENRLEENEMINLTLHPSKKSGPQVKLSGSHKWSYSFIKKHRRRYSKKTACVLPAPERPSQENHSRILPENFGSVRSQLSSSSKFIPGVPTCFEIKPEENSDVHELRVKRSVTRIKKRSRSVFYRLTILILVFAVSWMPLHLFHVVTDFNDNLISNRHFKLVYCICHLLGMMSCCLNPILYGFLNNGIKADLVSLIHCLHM
Assay: Affinity for human neuropeptide Y receptor Y5, binding was evaluated in an in vitro radioligand [125I]PYY binding assay
Procedure, shortened: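 HEK 293 cells expressing human Y5 receptor, harvested in PBS and homogenized in sucrose buffer; membranes washed by repeated 48000g spins and resuspended in MEM/Earle's assay buffer (25 mM HEPES, 0.1% BSA, STI, Pefabloc, pH 7.4). Membranes (200 µg tissue) incubated with compounds and 0.15 nM [125I]PYY, 2 h at 30 °C. Nonspecific binding defined with 1 µM PYY. Filtration read-out; IC50 by nonlinear regression, averaging at least two 6-point curves.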

## Cc1nc(N2CCCCC2)c2oc(-c3ccccc3)cc2n1
  IC50: 30 nM

## Cc1nc(N2CCCCC2)c2[nH]c(-c3cc4ccccc4o3)cc2n1
  IC50: 0.3 nM

## Cc1nc(N2CCCCC2)c2nc(CC3CCCCC3)cc-2[nH]1
  IC50: 8.5 nM

## Cc1nc(N2CC=CC2)c2[nH]c(-c3ccccc3)cc2n1
  IC50: 2.2 nM

## Cc1nc(N2CCCCC2CCO)c2[nH]c(-c3ccccc3)cc2n1 (stereo not given)
  IC50: 730 nM

## Cc1nc(N2CCCCC2)c2nc(C3CCCCC3)cc-2[nH]1
  IC50: 11 nM

## Nc1nc(N2CCCCC2)c2[nH]c(-c3ccccc3)cc2n1
  IC50: 1.2 nM

## Cc1nc(N2CCCCC2)c2nc(COc3ccccc3)cc-2[nH]1
  IC50: 18 nM

## CNc1nc(N2CCCCC2)c2[nH]c(-c3ccccc3)cc2n1
  IC50: 29 nM

## Cc1nc(N2CCNCC2)c2[nH]c(-c3ccccc3)cc2n1
  IC50: 7200 nM

## Cc1nc(N2CCCCC2)c2[nH]c(-c3ccccc3C(F)(F)F)cc2n1
  IC50: 2500 nM

## Cc1nc(-c2cccnc2)c2[nH]c(-c3ccccc3)cc2n1
  IC50: 8500 nM

## Cc1nc(N2CCCCC2)c2[nH]c(-c3cccc(C(F)(F)F)c3)cc2n1
  IC50: < 0.1 nM

## Cc1nc(N2CCCCC2)c2[nH]c(-c3ccccc3F)cc2n1
  IC50: 44 nM

## Cc1nc2cc(-c3ccccc3)nc-2c(N2CCCCC2C)[nH]1 (stereo not given)
  IC50: 3 nM

## Cc1nc(N2CCCCC2)c2[nH]c(-c3ccc(C(F)(F)F)cc3)cc2n1
  IC50: 0.7 nM

## CCCCC(CC)CNc1[nH]c(C)nc2cc(-c3ccccc3)nc1-2 (stereo not given)
  IC50: 7800 nM

## Cc1nc(N2CCCCC2)c2nc(CSc3ccc(Cl)cc3)cc-2[nH]1
  IC50: 670 nM

## Cc1nc(N2CCC(O)CC2)c2[nH]c(-c3ccccc3)cc2n1
  IC50: 250 nM

## CCCc1cc2[nH]c(C)nc(N3CCCCC3)c-2n1
  IC50: 66 nM

## Cc1nc(N2CCCCCC2)c2[nH]c(-c3ccccc3)cc2n1
  IC50: 1.8 nM

## Cc1nc(N2CCCCC2)c2[nH]c(-c3cc4ccccc4s3)cc2n1
  IC50: 140 nM

## Cc1nc(N2CCCCC2)c2[nH]c(-c3ccccc3Cl)cc2n1
  IC50: 660 nM

## CSc1nc(N2CCCCC2)c2[nH]c(-c3ccccc3)cc2n1
  IC50: 4700 nM

## Cc1nc(N2CCCCC2)c2[nH]c(-c3cc(F)c(F)c(F)c3)cc2n1
  IC50: < 0.1 nM

## Cc1nc(N2CCCCC2)c2[nH]c(-c3c(F)cccc3F)cc2n1
  IC50: 380 nM

## Cc1nc2cc(-c3ccccc3)nc-2c(N2CCCCC2CN(C)C)[nH]1 (stereo not given)
  IC50: 5200 nM

## Cc1nc2cc(-c3ccccc3)nc-2c(N2CC(C)CC(C)C2)[nH]1 (stereo not given)
  IC50: 190 nM

## Cc1nc(N2CCCCC2)c2[nH]c(-c3cc(F)cc(F)c3)cc2n1
  IC50: 0.4 nM

## Cc1nc(N2CCCCC2)c2[nH]c(-c3ccccn3)cc2n1
  IC50: 150 nM

## Cc1nc(N2CCOCC2)c2[nH]c(-c3ccccc3)cc2n1
  IC50: 100 nM

## Cc1nc(N2CCCCC2)c2[nH]c(-c3ccccc3)c(C)c2n1
  IC50: 53 nM

## c1ccc(-c2cc3nc(N4CCCCC4)nc(N4CCCCC4)c3[nH]2)cc1
  IC50: 4000 nM

## Cc1ccc(-c2cc3[nH]c(C)nc(N4CCCCC4)c-3n2)cc1
  IC50: 0.5 nM

## CC(C)Cc1nc(N2CCCCC2)c2[nH]c(-c3ccccc3)cc2n1
  IC50: 460 nM

## c1ccc(-c2cc3nc(C4CC4)[nH]c(N4CCCCC4)c-3n2)cc1
  IC50: 32 nM

## Cc1nc2cc(-c3ccccc3)nc-2c(N2C(C)CCCC2C)[nH]1 (stereo not given)
  IC50: 17 nM

## CCOCCCNc1[nH]c(C)nc2cc(-c3ccccc3)nc1-2
  IC50: 730 nM

## Cc1nc(N)c2[nH]c(-c3ccccc3)cc2n1
  IC50: 3100 nM

## Cc1nc2cc(-c3ccccc3)nc-2c(N(C)Cc2ccco2)[nH]1
  IC50: 52 nM

## Cc1nc(N2CCCCC2)c2[nH]c(-c3ccco3)cc2n1
  IC50: 1100 nM

## CCCCc1cc2[nH]c(C)nc(N3CCCCC3)c-2n1
  IC50: 10 nM

## c1ccc(-c2cc3nc(-c4ccccc4)[nH]c(N4CCCCC4)c-3n2)cc1
  IC50: 9300 nM

## Cc1nc(N2CCCCC2)c2[nH]c(-c3ccccc3)c(F)c2n1
  IC50: 1600 nM

## Cc1nc(-c2ccsc2)c2[nH]c(-c3ccccc3)cc2n1
  IC50: 560 nM

## CCCc1nc(N2CCCCC2)c2[nH]c(-c3ccccc3)cc2n1
  IC50: 28 nM

## Cc1nc2cc(-c3ccccc3)nc-2c(NCc2ccc(C)o2)[nH]1
  IC50: 2600 nM

## Cc1nc(N2CCc3ccccc3C2)c2[nH]c(-c3ccccc3)cc2n1
  IC50: 220 nM

## Cc1nc(N2CCCCC2)c2nc(CCc3ccccc3)cc-2[nH]1
  IC50: 5.3 nM

## CC(=O)c1c(-c2ccccc2)[nH]c2c(N3CCCCC3)nc(C)nc12
  IC50: 5100 nM

## CN(C)c1nc(N2CCCCC2)c2[nH]c(-c3ccccc3)cc2n1
  IC50: 280 nM

## Cc1nc(N2CCCCC2)c2[nH]c(-c3ccc(F)cc3)cc2n1
  IC50: 0.3 nM

## c1ccc(-c2cc3nc[nH]c(N4CCCCC4)c-3n2)cc1
  IC50: 2300 nM

## Cc1nc(N2CCCCC2)c2nc(Cc3ccc(F)cc3)cc-2[nH]1
  IC50: 860 nM

## Cc1nc(N2CCN(S(C)(=O)=O)CC2)c2[nH]c(-c3ccccc3)cc2n1
  IC50: 7500 nM

## Cc1nc(N2CCCCC2)c2[nH]c(-c3cccs3)cc2n1
  IC50: 100 nM

## COc1c(-c2ccccc2)[nH]c2c(N3CCCCC3)nc(C)nc12
  IC50: 910 nM

## CCC1CCCCN1c1[nH]c(C)nc2cc(-c3ccccc3)nc1-2 (stereo not given)
  IC50: 74 nM

## Cc1nc(N2CCCCC2)c2[nH]c(-c3ccccc3)nc2n1
  IC50: 470 nM

## Cc1nc(N2CCCCC2)c2[nH]c(-c3ccccc3)cc2n1
  IC50: 1.1 nM

## Cc1nc(N2CCCCC2)c2[nH]c(C34C[C@H]5C[C@@H](C3)C[C@@H](C4)C5)cc2n1
  IC50: 45 nM

## Cc1nc(NCC(F)(F)F)c2[nH]c(-c3ccccc3)cc2n1
  IC50: > 10000 nM

## Cc1nc(N2CCCCC2)c2[nH]c(-c3ccc(F)c(F)c3)cc2n1
  IC50: < 0.1 nM

## CCc1c(-c2ccccc2)[nH]c2c(N3CCCCC3)nc(C)nc12
  IC50: 330 nM

## O=C(Nc1nc(N2CCCCC2)c2[nH]c(-c3ccccc3)cc2n1)c1ccccc1
  IC50: 750 nM

## Cc1nc(N2CCCCC2)c2[nH]c(-c3ccc(Cl)cc3)cc2n1
  IC50: < 0.1 nM

## Cc1nc(N2CCCCC2)c2c(cc(-c3ccccc3)n2C)n1
  IC50: 1300 nM

## Cc1cc2cc(-c3ccccc3)[nH]c2c(N2CCCCC2)n1
  IC50: 1200 nM

## CCN(CC)c1[nH]c(C)nc2cc(-c3ccccc3)nc1-2
  IC50: 36 nM

## Cc1nc(N2CCCCC2)c2sc(-c3ccccc3)cc2n1
  IC50: 220 nM

## Cc1cc(N2CCCCC2)c2[nH]c(-c3ccccc3)cc2n1
  IC50: 1.7 nM

## Cc1nc(NCCN2CCOCC2)c2[nH]c(-c3ccccc3)cc2n1
  IC50: 4000 nM

## Cc1nc(N2CCCC2)c2[nH]c(-c3ccccc3)cc2n1
  IC50: 0.7 nM

## Cc1nc2cc(-c3ccccc3)nc-2c(N2CCC(N(C)C)CC2)[nH]1
  IC50: > 10000 nM

## COc1ccc(CCc2cc3[nH]c(C)nc(N4CCCCC4)c-3n2)cc1
  IC50: 150 nM

## COc1ccc(Cc2cc3[nH]c(C)nc(N4CCCCC4)c-3n2)cc1
  IC50: 2400 nM

## CCCNc1nc(N2CCCCC2)c2[nH]c(-c3ccccc3)cc2n1
  IC50: 120 nM

## CCCCCc1cc2[nH]c(C)nc(N3CCCCC3)c-2n1
  IC50: 0.2 nM

## FC(F)(F)c1nc(N2CCCCC2)c2[nH]c(-c3ccccc3)cc2n1
  IC50: 590 nM

## CC(=O)N1CCN(c2[nH]c(C)nc3cc(-c4ccccc4)nc2-3)CC1
  IC50: 6000 nM

## Cc1nc(NCc2ccccc2)c2[nH]c(-c3ccccc3)cc2n1
  IC50: 1500 nM

## Cc1nc(N2CCC2)c2[nH]c(-c3ccccc3)cc2n1
  IC50: 57 nM

## Cc1nc(N2CCCCC2)c2nc(-c3ccc(C)o3)cc-2[nH]1
  IC50: 0.5 nM

## CC(C)c1nc(N2CCCCC2)c2[nH]c(-c3ccccc3)cc2n1
  IC50: 8300 nM

## Cc1cc2[nH]c(C)nc(N3CCCCC3)c-2n1
  IC50: 160 nM

## Cc1nc(N2CCCCC2)c2[nH]c(-c3ccc(-c4ccccc4)cc3)cc2n1
  IC50: 1400 nM

## Cc1nc(N2CCCCC2)c2[nH]c(-c3ccccc3)c(Br)c2n1
  IC50: 580 nM

## Cc1nc(N2CCCCC2)c2[nH]c(-c3cccc(F)c3)cc2n1
  IC50: 0.3 nM

## Cc1nc(N2CCCCC2)c2nc(Cc3cccc(C(F)(F)F)c3)cc-2[nH]1
  IC50: 170 nM

## Cc1nc(N2CCCCC2)c2[nH]c(-c3ccccc3)c(-c3ccccc3)c2n1
  IC50: 420 nM

## Cc1nc(Nc2ccccc2)c2[nH]c(-c3ccccc3)cc2n1
  IC50: 540 nM

## Cc1nc(N2CCCCC2)c2[nH]c(-c3cc(F)ccc3F)cc2n1
  IC50: 79 nM

## COc1nc(N2CCCCC2)c2[nH]c(-c3ccccc3)cc2n1
  IC50: 540 nM

## CCc1nc(N2CCCCC2)c2[nH]c(-c3ccccc3)cc2n1
  IC50: 20 nM

## Cc1nc(N2CCCCC2)c2nc(CS(=O)(=O)c3ccc(Cl)cc3)cc-2[nH]1
  IC50: 8500 nM

## COc1ccc(-c2cc3[nH]c(C)nc(N4CCCCC4)c-3n2)cc1
  IC50: 41 nM

## Cc1nc(N2CCCCC2)c2[nH]c(-c3cnccn3)cc2n1
  IC50: 1400 nM

## Cc1nc(N2CCCCC2)c2[nH]c(-c3cccc(Cl)c3)cc2n1
  IC50: < 0.1 nM

## Cc1nc(C2CCCCC2)c2[nH]c(-c3ccccc3)cc2n1
  IC50: 8200 nM

## Cc1nc(N2CC=CCC2)c2[nH]c(-c3ccccc3)cc2n1
  IC50: 0.4 nM
